According to ChEMBL document CHEMBL2146419, “Effects of polyphenol compounds on influenza A virus replication and definition of their mechanism of action” (Bioorg Med Chem, 2012):
Active and inactive are the calls of the source. The calls are words filed in the database; no cut-off is given here.

Assays:
Influenza A virus [1] = assay: Antiviral activity against Influenza virus A/Puerto Rico/8/34 H1N1 infected in dog MDCK cells at 10 ug/mL incubated for 4 hrs post-infection followed by compound washout measured after 24 hrs by hemagglutininating unit assay; format: functional, organism-based; details: A/Puerto Rico/8/1934(H1N1)
Procedure, shortened: (§1)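 Compound added to PR8-infected MDCK cells immediately after virus challenge, then removed at 2, 4, 6, 8 or 24 h p.i. Supernatant virus yield was measured by HAU at 24 h p.i. and expressed as a percentage of DMSO-treated control infected cells. Means of two experiments, each in duplicate.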

MDCK [2] = assay: Inhibition of PKC/p38MAPK-mediated nuclear-cytoplasmic viral nucleoprotein export in dog MDCK cells infected with Influenza virus A/Puerto Rico/8/34 H1N1 measured at 8 hrs post-infection by inmmunofluorescence; format: cell-based; details: Canis lupus familiaris
Procedure, shortened: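 MDCK cells were infected with PR8 at 1 M.O.I. for single-cycle replication. At 8 h p.i. cells were fixed, permeabilized and stained with DAPI, then with anti-NP primary and FITC-conjugated secondary antibody. NP localization was assessed by fluorescence microscopy.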

Influenza A virus [3] = assay: Antiviral activity against Influenza virus A/Puerto Rico/8/34 H1N1 infected in dog MDCK cells assessed as reduction in neuraminidase expression at 10 ug/mL after 24 hrs by immunoblotting analysis relative to control; format: functional, A/Puerto Rico/8/1934(H1N1); design: scale not given: the % may be the effect or the level left
Procedure, shortened: (§2)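 PR8-infected MDCK cells, untreated or treated, were lysed at 24 h. Homogenates were run on 12% gels under reducing conditions, blotted to nitrocellulose and probed with goat polyclonal anti-influenza antibodies. Densitometry was expressed as the ratio of each viral protein to actin, relative to untreated infected cells.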

Influenza A virus [4] = assay: Antiviral activity against Influenza virus A/Puerto Rico/8/34 H1N1 infected in dog MDCK cells incubated for 1 hr prior to infection by hemagglutininating unit assay; format: functional, organism-based; details: A/Puerto Rico/8/1934(H1N1)
Procedure, shortened: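 Timing variants, each read by HAU of virus yield from MDCK cells: PR8 stock preincubated 1 h with compound before infection; compound present only during the 1 h adsorption; or cells pretreated overnight with washout just before viral challenge.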

Influenza A virus [5] = assay: Antiviral activity against Influenza virus A/Puerto Rico/8/34 H1N1 infected in dog MDCK cells assessed as reduction in matrix protein 1 expression at 10 ug/mL after 24 hrs by immunoblotting analysis relative to control; format: functional, organism-based; details: A/Puerto Rico/8/1934(H1N1); procedure, shortened: as §2
Influenza A virus [6] = assay: Antiviral activity against Influenza virus A/Puerto Rico/8/34 H1N1 infected in dog MDCK cells assessed as inhibition of viral replication at 10 ug/mL incubated at 1 hr post-infection measured after 24 hrs by hemagglutininating unit assay relative to control; format: functional; details: A/Puerto Rico/8/1934(H1N1)
Procedure, shortened: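 MDCK cells infected with PR8; 1 h after adsorption they were washed, and compound (5–20 μg/ml) or DMSO was added and kept on throughout. Virus released into the supernatant was titrated by HAU assay 24 h p.i. Yield is a percentage of control infected cells given 0.02% DMSO. Means of four experiments, each in duplicate.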

Influenza A virus [7] = assay: Antiviral activity against Influenza virus A/Puerto Rico/8/34 H1N1 infected in dog MDCK cells at 10 ug/mL incubated for 6 hrs post-infection followed by compound washout measured after 24 hrs by hemagglutininating unit assay relative to control; format: functional, A/Puerto Rico/8/1934(H1N1); procedure, shortened: as §1
MDCK [8] = assay: Cytotoxicity against dog MDCK cells assessed as morphological alterations at 20 to 40 ug/mL incubated for 24 hrs followed by compound wash out measured after 24 hrs by microscopic analysis; format: cell-based, Canis lupus familiaris
Procedure, shortened: (§3)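 Confluent MDCK monolayers plated at 2×10^5/ml were treated after 24 h with compound at 5–40 μg/ml and incubated a further 24 h. Assessed by microscopic examination of morphology, Trypan blue exclusion for viability, and cell counts for multiplication rate.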

Influenza A virus [9] = assay: Antiviral activity against Influenza virus A/Puerto Rico/8/34 H1N1 infected in dog MDCK cells assessed as reduction in nucleoprotein expression at 10 ug/mL after 24 hrs by immunoblotting analysis relative to control; format: functional, organism-based; details: A/Puerto Rico/8/1934(H1N1); procedure, shortened: as §2
Influenza A virus [10] = assay: Antiviral activity against Influenza virus A/Puerto Rico/8/34 H1N1 infected in dog MDCK cells assessed as reduction in hemagglutininin expression at 10 ug/mL after 24 hrs by immunoblotting analysis relative to control; format: functional, organism-based; details: A/Puerto Rico/8/1934(H1N1); procedure, shortened: as §2
Influenza A virus [11] = assay: Antiviral activity against Influenza virus A/Puerto Rico/8/34 H1N1 infected in dog MDCK cells at 10 ug/mL incubated for 24 hrs post-infection followed by compound washout measured after 24 hrs by hemagglutininating unit assay relative to control; format: functional, A/Puerto Rico/8/1934(H1N1); procedure, shortened: as §1
MDCK [12] = assay: Inhibition of PKC/p38MAPK-mediated nuclear-cytoplasmic viral nucleoprotein export in dog MDCK cells infected with Influenza virus A/Puerto Rico/8/34 H1N1 assessed as increase in nucleoprotein level in nucleus measured at 8 hrs post-infection by Western blot analysis; format: cell-based; details: Canis lupus familiaris
Procedure, shortened: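 Cytosolic and nuclear extracts from treated and untreated infected MDCK cells were run on SDS-PAGE and immunoblotted with anti-NP antibodies. Blots were stripped and reprobed for α-tubulin (cytosol) or lamin A/C (nucleus). Densitometry is given as the NP/tubulin or NP/lamin ratio; one representative experiment of three.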

Influenza A virus [13] = assay: Antiviral activity against Influenza virus A/Puerto Rico/8/34 H1N1 infected in dog MDCK cells at 10 ug/mL incubated for 8 hrs post-infection followed by compound washout measured after 24 hrs by hemagglutininating unit assay relative to control; format: functional, A/Puerto Rico/8/1934(H1N1); procedure, shortened: as §1
MDCK [14] = assay: Cytotoxicity against dog MDCK cells assessed as morphological alterations at 40 ug/mL incubated for 24 hrs followed by compound wash out measured after 24 hrs by microscopic analysis; format: cell-based, Canis lupus familiaris; procedure, shortened: as §3
Influenza A virus [15] = assay: Antiviral activity against Influenza virus A/Puerto Rico/8/34 H1N1 infected in dog MDCK cells at 20 ug/mL incubated for 24 hrs post-infection followed by compound washout measured after 24 hrs by hemagglutininating unit assay relative to control; format: functional, A/Puerto Rico/8/1934(H1N1); procedure, shortened: as §1
Influenza A virus [16] = assay: Antiviral activity against Influenza virus A/Puerto Rico/8/34 H1N1 infected in dog MDCK cells at 20 ug/mL incubated for 6 hrs post-infection followed by compound washout measured after 24 hrs by hemagglutininating unit assay relative to control; format: functional, A/Puerto Rico/8/1934(H1N1); procedure, shortened: as §1
Influenza A virus [17] = assay: Antiviral activity against Influenza virus A/Puerto Rico/8/34 H1N1 infected in dog MDCK cells assessed as reduction in matrix protein 1 expression at 20 ug/mL after 24 hrs by immunoblotting analysis relative to control; format: functional, A/Puerto Rico/8/1934(H1N1); design: scale not given: the % may be the effect or the level left; procedure, shortened: as §2
Influenza A virus [18] = assay: Antiviral activity against Influenza virus A/Puerto Rico/8/34 H1N1 infected in dog MDCK cells at 20 ug/mL incubated for 8 hrs post-infection followed by compound washout measured after 24 hrs by hemagglutininating unit assay relative to control; format: functional, A/Puerto Rico/8/1934(H1N1); procedure, shortened: as §1
Influenza A virus [19] = assay: Antiviral activity against Influenza virus A/Puerto Rico/8/34 H1N1 infected in dog MDCK cells at 20 ug/mL incubated for 2 hrs post-infection followed by compound washout measured after 24 hrs by hemagglutininating unit assay; format: functional, organism-based; details: A/Puerto Rico/8/1934(H1N1); procedure, shortened: as §1
Influenza A virus [20] = assay: Antiviral activity against Influenza virus A/Puerto Rico/8/34 H1N1 infected in dog MDCK cells assessed as reduction in neuraminidase expression at 20 ug/mL after 24 hrs by immunoblotting analysis relative to control; format: functional, A/Puerto Rico/8/1934(H1N1); design: scale not given: the % may be the effect or the level left; procedure, shortened: as §2
Influenza A virus [21] = assay: Antiviral activity against Influenza virus A/Puerto Rico/8/34 H1N1 infected in dog MDCK cells assessed as reduction in hemagglutininin expression at 20 ug/mL after 24 hrs by immunoblotting analysis relative to control; format: functional, A/Puerto Rico/8/1934(H1N1); design: scale not given: the % may be the effect or the level left; procedure, shortened: as §2
Influenza A virus [22] = assay: Antiviral activity against Influenza virus A/Puerto Rico/8/34 H1N1 infected in dog MDCK cells assessed as reduction in nucleoprotein expression at 20 ug/mL after 24 hrs by immunoblotting analysis relative to control; format: functional, organism-based; details: A/Puerto Rico/8/1934(H1N1); procedure, shortened: as §2
Influenza A virus [23] = assay: Antiviral activity against Influenza virus A/Puerto Rico/8/34 H1N1 infected in dog MDCK cells at 20 ug/mL incubated for 4 hrs post-infection followed by compound washout measured after 24 hrs by hemagglutininating unit assay; format: functional, organism-based; details: A/Puerto Rico/8/1934(H1N1); procedure, shortened: as §1

## O=C(/C=C/c1ccc(O)cc1)c1ccc(O)cc1O [ISOLIQUIRITIGENIN]
Influenza A virus [1]
  Activity: inactive
MDCK [2]
  inhibition: Active
Influenza A virus [3]
  Activity: 42%
Influenza A virus [4]
  Activity: inactive
Influenza A virus [5]
  Activity: inactive
Influenza A virus [6]
  inhibition at 10 µg/mL: 75%
Influenza A virus [7]
  Activity: 30%
MDCK [8]
  Activity: Toxic
Influenza A virus [9]
  Activity: inactive
Influenza A virus [10]
  Activity: inactive
Influenza A virus [11]
  Activity: 75%
MDCK [12]
  inhibition: Active
Influenza A virus [13]
  Activity: 55%

## O=C1/C(=C/c2ccc(O)c(O)c2)COC/C1=C\c1ccc(O)c(O)c1
MDCK [14]
  Activity: Toxic
Influenza A virus [15]
  Activity: 75%
Influenza A virus [16]
  Activity: 30%
Influenza A virus [17]
  Activity: 62%
Influenza A virus [18]
  Activity: 55%
Influenza A virus [4]
  Activity: inactive
Influenza A virus [19]
  Activity: inactive
Influenza A virus [20]
  Activity: 56%
Influenza A virus [21]
  Activity: 25%
Influenza A virus [22]
  Activity: Active
MDCK [12]
  inhibition: Active
Influenza A virus [23]
  Activity: inactive
